Experiment [1] is filed under the species Sus scrofa. As to the kind of experiment: Binding affinity to pig kidney Na+/K+-ATPase assessed as inorganic phosphate release after 2 hrs. The essentials: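 Purified pig kidney Na⁺,K⁺-ATPase (specific activity 25–30 U/mg protein) preincubated 2 h with a range of inhibitor concentrations in 130 mM NaCl, 20 mM KCl, 4 mM MgCl₂, 30 mM histidine pH 7.4, 20 °C. 3 mM ATP added, 5 min reaction, released inorganic phosphate measured. Ouabain-insensitive activity (1 mM ouabain) subtracted. K_app from hyperbolic fit.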

Experiment [2] has as its system MCF7. The experiment can be described thus: Antiproliferative activity against human MCF7 cells assessed as cell viability treated for 48 hrs followed by compound washout measured after 72 hrs by fluorometric CellTiter-Blue reagent assay. The experiment is classed as functional, cell-based. The essentials: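 MCF-7 cells grown in DMEM Glutamax with 10% fetal calf serum, penicillin and streptomycin, 37 °C, 5% CO₂. Seeded 3000 cells/well in triplicate, cultured overnight, then given a dilution series of compound; equivalent DMSO dilution series used for normalization. 48 h exposure, then 72 h in fresh compound-free medium before viability read-out.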
On the technique in general: Alamar Blue is a resazurin reagent that responds to reducing activity.

The results in this text go back to ChEMBL document CHEMBL1765087, “Synthesis and evaluation of cardiac glycoside mimics as potential anticancer drugs” (Bioorg Med Chem, 2011).

Where only a bound is given, the exact number is not on record here.

In the case of `C[C@]12CC[C@H](SCCOCCOCCOCCS[C@H]3CC[C@@]4(C)[C@H](CC[C@@H]5[C@@H]4CC[C@]4(C)[C@@H](C6=CC(=O)OC6)CC[C@]54O)C3)C[C@H]1CC[C@@H]1[C@@H]2CC[C@]2(C)[C@@H](C3=CC(=O)OC3)CC[C@]12O`, in experiment [1], the Kapp is greater than 53 µM. The 50% inhibitory concentration (IC50) (usually the concentration that inhibits the measured activity by half) in experiment [2] was 13000 nM.

Take `C[C@H]1O[C@@H](O[C@H]2[C@@H](O)C[C@H](O[C@H]3[C@@H](O)C[C@H](O[C@H]4CC[C@@]5(C)[C@H](CC[C@@H]6[C@@H]5CC[C@]5(C)[C@@H](C7=CC(=O)OC7)CC[C@]65O)C4)O[C@@H]3C)O[C@@H]2C)C[C@H](O)[C@@H]1O` [DIGITOXIN]: in experiment [1], the Kapp stood at 0.99 µM. Besides, the IC50 in experiment [2] came out at 20 nM.

On to `C[C@]12CC[C@H](SCCOCCOCCOCCO)C[C@H]1CC[C@@H]1[C@@H]2CC[C@]2(C)[C@@H](C3=CC(=O)OC3)CC[C@]12O`, for which, in experiment [1], the Kapp came to 2.1 µM. In experiment [2], the IC50 was found to be 1400 nM.

For `C[C@]12CC[C@H](SCCOCCOCCO)C[C@H]1CC[C@@H]1[C@@H]2CC[C@]2(C)[C@@H](C3=CC(=O)OC3)CC[C@]12O`, in experiment [1], the Kapp was determined as 1.27 µM. Further, the IC50 in experiment [2] worked out at 800 nM.

Consider `C[C@]12CC[C@H](SCCO)C[C@H]1CC[C@@H]1[C@@H]2CC[C@]2(C)[C@@H](C3=CC(=O)OC3)CC[C@]12O`, for which the Kapp in experiment [1] is 0.48 µM. In addition, the IC50 in experiment [2] was 200 nM.

Regarding `C[C@]12CC[C@H](SCCOCCOCCS[C@H]3CC[C@@]4(C)[C@H](CC[C@@H]5[C@@H]4CC[C@]4(C)[C@@H](C6=CC(=O)OC6)CC[C@]54O)C3)C[C@H]1CC[C@@H]1[C@@H]2CC[C@]2(C)[C@@H](C3=CC(=O)OC3)CC[C@]12O`, the Kapp in experiment [1] was 20.5 µM. For the same compound, in experiment [2], the IC50 is 6600 nM.

With `C[C@]12CC[C@H](O)C[C@H]1CC[C@@H]1[C@@H]2CC[C@]2(C)[C@@H](C3=CC(=O)OC3)CC[C@]12O` [DIGITOXIGENIN], the Kapp in experiment [1] worked out at 0.52 µM. For the same compound, in experiment [2], the half-maximal inhibitory concentration (IC50) was found to be 600 nM.

Regarding `C[C@]12CC[C@H](S)C[C@H]1CC[C@@H]1[C@@H]2CC[C@]2(C)[C@@H](C3=CC(=O)OC3)CC[C@]12O`, the Kapp in experiment [1] amounted to 0.42 µM. In experiment [2], the half-inhibitory concentration (IC50) was determined as 500 nM.

On to `C[C@]12CC[C@H](SCCOCCS[C@H]3CC[C@@]4(C)[C@H](CC[C@@H]5[C@@H]4CC[C@]4(C)[C@@H](C6=CC(=O)OC6)CC[C@]54O)C3)C[C@H]1CC[C@@H]1[C@@H]2CC[C@]2(C)[C@@H](C3=CC(=O)OC3)CC[C@]12O`, for which, in experiment [1], the Kapp worked out at 17.2 µM. For the same compound, in experiment [2], the IC50 turned out to be 8600 nM.

On to `C[C@]12CC[C@H](SCCS[C@H]3CC[C@@]4(C)[C@H](CC[C@@H]5[C@@H]4CC[C@]4(C)[C@@H](C6=CC(=O)OC6)CC[C@]54O)C3)C[C@H]1CC[C@@H]1[C@@H]2CC[C@]2(C)[C@@H](C3=CC(=O)OC3)CC[C@]12O`, for which the Kapp in experiment [1] is 9.9 µM. Besides, the concentration for half-maximal inhibition (IC50) in experiment [2] is 7000 nM.

Take `C[C@]12CC[C@H](SCCOCCO)C[C@H]1CC[C@@H]1[C@@H]2CC[C@]2(C)[C@@H](C3=CC(=O)OC3)CC[C@]12O`: the Kapp in experiment [1] came to 0.73 µM. Moreover, the IC50 in experiment [2] amounted to 400 nM.
